Target: T1, A disintegrin and metalloproteinase with thrombospondin motifs 4 (Homo sapiens, UniProt O75173)
T1 sequence (O75173 whole entry): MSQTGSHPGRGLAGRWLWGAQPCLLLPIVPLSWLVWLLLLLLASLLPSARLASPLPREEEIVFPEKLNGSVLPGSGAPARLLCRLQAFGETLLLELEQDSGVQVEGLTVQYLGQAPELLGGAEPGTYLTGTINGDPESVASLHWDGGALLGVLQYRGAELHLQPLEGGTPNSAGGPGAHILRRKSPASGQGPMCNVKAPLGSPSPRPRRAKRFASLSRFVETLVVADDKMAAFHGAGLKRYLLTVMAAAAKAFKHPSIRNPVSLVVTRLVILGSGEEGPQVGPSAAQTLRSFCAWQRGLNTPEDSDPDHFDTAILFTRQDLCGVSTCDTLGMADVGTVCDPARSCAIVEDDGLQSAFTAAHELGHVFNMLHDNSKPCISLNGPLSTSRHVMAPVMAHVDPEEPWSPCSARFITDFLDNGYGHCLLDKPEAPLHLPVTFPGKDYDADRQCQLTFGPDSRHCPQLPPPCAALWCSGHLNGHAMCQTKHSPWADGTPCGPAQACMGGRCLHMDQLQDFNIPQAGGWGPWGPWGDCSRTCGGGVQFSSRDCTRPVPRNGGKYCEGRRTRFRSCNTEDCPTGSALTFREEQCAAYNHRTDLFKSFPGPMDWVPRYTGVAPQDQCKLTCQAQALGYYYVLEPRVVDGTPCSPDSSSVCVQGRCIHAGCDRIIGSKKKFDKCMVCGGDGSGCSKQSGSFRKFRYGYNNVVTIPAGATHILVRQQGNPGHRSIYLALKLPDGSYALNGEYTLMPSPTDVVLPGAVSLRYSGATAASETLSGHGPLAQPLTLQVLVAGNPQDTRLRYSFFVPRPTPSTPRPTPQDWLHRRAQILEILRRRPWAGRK
Experiment: Inhibition of human recombinant ADAMTS-4 using QTVTWPDMELPLPRNITEGEARGSVIL-TVKPIFEVSPSPL(biotinyl)K as substrate incubated for 10 mins prior to substrate addition measured after 3 hrs by spectrophotometry
In short: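 It was then added to streptavidin wells coated with the biotinylated 41-mer aggrecan peptide and reacted for 3 h at 37 °C. Cleavage product was detected by BC-3 anti-ARGxx ELISA with HRP and TMB, read at 450 nm.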

Work on `O=C(COc1ccc(Cl)cc1)NNC(=S)NCCCCC1CCCCC1` yielded an IC50 of 630 nM.
